Values after ≈ are worked out from the molar mass of the structure shown.
What was measured:
HUVEC = assay: Inhibition of HUVEC cell proliferation; settings: Homo sapiens
[1] = Partition coefficient (logP); type: physicochemical; settings: octanol/water
Method in brief: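 Shake-flask partition: a methanolic sample aliquot added to equal volumes of 1-octanol and pH 7.4 buffer, equilibrated 8 h, then compound concentration measured in each phase.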

[2] = Solubility at pH 5.2; type: physicochemical; settings: buffer
Method in brief: (§1)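 Saturated compound solution in pH-adjusted buffer is filtered. Concentration comes from the HPLC peak area compared against standard methanolic solutions.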

[3] = Solubility at pH 7.4; type: physicochemical; settings: buffer; method in brief: as §1
Homo sapiens = species on record: Homo sapiens; assay: Compound tested for ability to bind to human plasma protein; type: cell-free
Method in brief: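 Human plasma binding: buffer solutions of test compound equilibrated with human plasma, free and bound drug separated by ultrafiltration, free compound concentration measured by HPLC; reported as percent bound.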

[4] = Volume distribution of compound was determined as average of four rats at each dose of 5 mg/kg intravenous and 16 mg/kg peroral administration; type: ADME, organism-based; settings: rat, in vivo, read-out: Vdss
Method in brief: (§2)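 Rats (n=4 per route, averaged) dosed 5 mpk iv as a DMSO solution and 16 mpk po as a suspension in 0.5% methocel.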

[5] = CL (clearance) of compound was determined as average of four rats at each dose of 5 mg/kg intravenous and 16 mg/kg peroral administration; type: ADME, organism-based; settings: rat, in vivo; method in brief: as §2
[6] = Oral bioavailability (F%) of compound was determined as average of four rats at each dose of 5 mg/kg intravenous and 16 mg/kg peroral administration; type: ADME, organism-based; settings: rat, in vivo; method in brief: as §2
[7] = Volume distribution (Vdss) of compound was determined after intravenous administration in average of two dogs at a dose of 1 mg/kg; type: ADME, organism-based, Canis lupus familiaris; set-up: dose 1 mg/kg, route intravenous; settings: dog, in vivo, read-out: Vdss
Method in brief: (§3)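 Dogs (n=2, averaged) received 1 mpk iv as a solution in DMSO.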

[8] = Half life period (t1/2) of compound was determined after intravenous administration in average of two dogs at a dose of 1 mg/kg; type: ADME, organism-based, Canis lupus familiaris; set-up: dose 1 mg/kg, route intravenous; settings: dog, in vivo; method in brief: as §3
[9] = CL (clearance) of compound was determined after intravenous administration in average of two dogs at a dose of 1 mg/kg; type: ADME, organism-based, Canis lupus familiaris; set-up: dose 1 mg/kg, route intravenous; settings: dog, in vivo; method in brief: as §3
[10] = Half life period as average of four rats at each dose of 5 mg/kg intravenous and 16 mg/kg peroral administration; type: ADME, organism-based; settings: rat, in vivo; method in brief: as §2
[11] = Volume distribution of compound was determined as average of four rats at each dose of 5 mg/kg intravenous and 20 mg/kg peroral administration; type: ADME, organism-based; settings: rat, in vivo, read-out: Vdss
Method in brief: (§4)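 Rats, four per route and values averaged; 5 mpk iv given as a solution in DMSO, 20 mpk po as a suspension in 0.5% methocel.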

[12] = CL (clearance) of compound was determined as average of four rats at each dose of 5 mg/kg intravenous and 20 mg/kg peroral administration; type: ADME, organism-based; settings: rat, in vivo; method in brief: as §4
[13] = Oral bioavailability (F%) of compound was determined as average of four rats at each dose of 5 mg/kg intravenous and 20 mg/kg peroral administration; type: ADME, organism-based; settings: rat, in vivo; method in brief: as §4
[14] = Half life period as average of four rats at each dose of 5 mg/kg intravenous and 20 mg/kg peroral administration; type: ADME, organism-based; settings: rat, in vivo; method in brief: as §4
[15] = Solubility atpH 5.2; type: physicochemical; settings: pH 5.2; method in brief: as §1

| logP [1] | solubility [3] [µg/mL] | Binding (Homo sapiens) [%] | Structure (SMILES) | IC50 (HUVEC) [nM] | further results |
| --- | --- | --- | --- | --- | --- |
|  |  |  | O=c1nc(-c2ccc3c(c2)ncn3-c2ccccc2)ccn1CCCN1CCCCC1 | 164 |  |
| 3.55 | 21 (≈ 0.0527 mM) | 97.4 | c1ccc(-n2cnc3cc(-c4ccc(OCCN5CCCCC5)cc4)cnc32)cc1 | 48 | solubility [2]: 6460 µg/mL (≈ 16.2 mM) |
|  | > 1000 | 85 | O=c1ccc(-c2ccc3c(c2)ncn3-c2ccccc2)cn1CCN1CCCCC1 |  |  |
| 4.29 | < 0.01 | 99.4 | c1ccc(-n2cnc3cc(-c4ccc(OCCN5CCCCC5)cc4)ccc32)cc1 | 87 | Vd [4]: 1.9 L/kg; clearance [5]: 14.4 mL/min/kg; bioavailability [6]: 76%; Vd [7]: 3.1 L/kg; half-life [8]: 5.2 h; clearance [9]: 4.6 mL/min/kg; half-life [10]: 6.1 h; solubility [2]: 120 µg/mL (≈ 0.302 mM) |
|  |  |  | c1ccc(-n2cnc3cc(-c4ccc(OCCN5CCCCC5)nc4)ccc32)cc1 | 122 |  |
|  |  |  | COc1ccc(-c2ccc3c(c2)ncn3-c2ccccc2)cc1 | > 1000 |  |
| 2.25 | 8400 (≈ 20.4 mM) | 80.7 | O=c1cc(-c2ccc3c(c2)ncn3-c2ccccc2)ccn1CCCN1CCCCC1 | 37 | Vd [11]: 3.9 L/kg; clearance [12]: 17.3 mL/min/kg; bioavailability [13]: 73%; Vd [7]: 7.9 L/kg; half-life [8]: 10.4 h; clearance [9]: 8.9 mL/min/kg; half-life [14]: 2.9 h; solubility [15]: 33900 µg/mL (≈ 82.2 mM) |
|  |  |  | c1ccc(-n2cnc3cc(-c4ccc(NCCN5CCOCC5)nc4)ccc32)cc1 | 213 |  |
|  |  |  | O=c1ccc(-c2ccc3c(c2)ncn3-c2ccccc2)cn1CCCN1CCCCC1 | 152 |  |

Reference: ChEMBL document CHEMBL1144948, “Design and synthesis of 1,5-diarylbenzimidazoles as inhibitors of the VEGF-receptor KDR” (Bioorg Med Chem Lett, 2003)
